Arrestin-AP2 inh – inhibitors of beta-arrestin/AP2 binding, primary screen, biochemical, GPCR trafficking, flow cytometry. beta-arrestin 1 C-terminal peptide binding to AP2 beta2-adaptin appendage (human). FITC-arrestin peptide / GST-AP2 beads; AP2 beta2 appendage carries R879A mutation. inhibition, % at 10 µM. 0.31% of 340,000 active. AID 504490, 2011;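 active = inhibition above a set limit, near 3 SD of compounds lacking own fluorescence, cut at about 54% in these data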;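 also: plate controls were DMSO wells for no effect and 5 µM unlabelled arrestin peptide for full effect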
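Assay system: GST-AP2 R879A bound to glutathione beads, E. coli-expressed; Medium: PBS with 0.05% Tween 20 and 0.1% BSA; Also added: fluorescein-tagged arrestin peptide at 50 nM final; Timing: 12 min plus 1 h, RT; Measured by: flow cytometry, FL1 (488/535 nm); Evaluation: percent drop in bead-associated FITC signal.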
MEKK2mut PB1 HTS – MEK5 binding signal on mutant MEKK2 PB1, primary screen, biochemical, multiplex bead flow cytometry, Alexa488-MEK5. Alexa488-MEK5 binding to MEKK2 mutant. percent response, % at 10 µM. 0.35% of 290,000 active; in the data active = percent response above about 24%, passing the limit was not always enough
MEKK3 PB1 HTS – modulators of MEKK3-MEK5 PB1 binding, primary screen, biochemical, wildtype MEKK3, multiplex bead flow cytometry, Alexa488-MEK5 | Mitogen-activated protein kinase kinase kinase 3 (Homo sapiens), Q99759 | bead-based flow cytometry, Alexa488-MEK5 binding to MEKK3; actives lie on both sides; 0 = blocked by unlabeled MEK5, 100 = vehicle | binding response (% of control), % at 10 µM | 1.4% of 290,000 active;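 active = binding response more than 3 SD above or below the average of its plate-row segment, actives on both sides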;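 also: Alexa488 bead fluorescence after subtracting the streptavidin-only scavenger bead signal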
Target sequence (Q99759 whole entry, looked up): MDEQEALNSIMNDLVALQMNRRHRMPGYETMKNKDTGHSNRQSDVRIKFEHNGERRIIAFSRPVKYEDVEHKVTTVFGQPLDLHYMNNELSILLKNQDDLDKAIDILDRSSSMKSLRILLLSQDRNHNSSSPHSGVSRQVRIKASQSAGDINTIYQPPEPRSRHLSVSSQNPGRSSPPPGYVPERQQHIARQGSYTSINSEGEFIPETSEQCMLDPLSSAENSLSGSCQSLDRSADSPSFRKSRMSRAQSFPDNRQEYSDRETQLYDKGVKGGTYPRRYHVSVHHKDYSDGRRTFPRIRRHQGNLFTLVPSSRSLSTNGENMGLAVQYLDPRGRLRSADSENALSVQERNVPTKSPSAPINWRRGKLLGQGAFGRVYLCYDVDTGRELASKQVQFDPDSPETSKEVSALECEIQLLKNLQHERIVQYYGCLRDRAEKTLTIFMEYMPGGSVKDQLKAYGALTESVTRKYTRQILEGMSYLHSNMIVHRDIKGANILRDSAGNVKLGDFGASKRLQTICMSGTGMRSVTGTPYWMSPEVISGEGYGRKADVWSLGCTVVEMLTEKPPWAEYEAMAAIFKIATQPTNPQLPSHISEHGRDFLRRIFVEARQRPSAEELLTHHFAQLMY
MEKK2wt PB1 HTS – modulators of MEK5 binding to wildtype MEKK2, primary screen, biochemical, multiplex bead flow cytometry, Alexa488-MEK5; Mitogen-activated protein kinase kinase kinase 2 (Homo sapiens), Q9Y2U5; Alexa488-MEK5 binding to MEKK2 WT; actives lie on both sides; binding response (% of control), % at 10 µM; 1.1% of 290,000 active; in the data active = binding response below about 67% or above about 130%
MEKK2wt confirm – modulators of MEK5 binding to wildtype MEKK2, confirmation, biochemical, single concentration, multiplex bead flow cytometry; shares compounds with MEKK3 PB1 HTS; binding response (% of control), % at 10 µM; Alexa488-MEK5 binding to MEKK2 WT; actives lie on both sides; 2.4% of 5,900 active; in the data active = binding response below about 16% or above about 210%; inactive = in between
MEKK2mut confirm – mutant MEKK2 PB1-MEK5 binding signal retest – biochemical, single concentration, multiplex bead flow cytometry, confirmation | Alexa488-MEK5 binding to MEKK2 mutant | shares compounds with MEKK3 PB1 HTS | percent response, % at 10 µM | 2% of 5,900 active; in the data active = percent response mostly above about 71%, no sharp cut-off; inactive = mostly below about 38%;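 also: higher means compound restores mutant binding toward wildtype level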
MEKK3 confirm – MEKK3 wild-type PB1 binding to MEK5, inhibitors, confirmation, biochemical, bead multiplex flow cytometry, single concentration, wildtype; binding response (% of control), % at 10 µM; Alexa488-MEK5 binding to MEKK3; stronger effect = lower value; shares compounds with MEKK3 PB1 HTS; AID 1894, 2009; 1.8% of 5,900 active;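 active = binding response below 72% of control, or above a set upper limit, though filed actives all read lower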;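 also: 100% = DMSO only wells and 0% = binding blocked by excess unlabeled MEK5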
An asterisk follows results filed as active; nt = no result shown; + = active, no number; [ ] = dose if it differs, or a comment. The list is not random: actives were taken first. Their share in the collection is about 2.3%.

SMILES	Arrestin-AP2 inh	MEKK2mut PB1 HTS	MEKK3 PB1 HTS	MEKK2wt PB1 HTS	MEKK2wt confirm	MEKK2mut confirm	MEKK3 confirm
CCOC(=O)c1ccc(NC(=O)c2nn(CC)cc2Br)cc1	3	-39	0.0*[inhibitor]	-4.0*[inhibitor]	101	-2	101
Cc1ccc(/C=N/N2CCN(C3c4ccccc4-c4ccccc43)CC2)o1	1	-16	87	90	nt	nt	nt
CCCSc1ncnc2sc(C)c(C)c12	23	-46	4.0*[inhibitor]	8.0*[inhibitor]	10*[inhibitor]	-37	52*
N#Cc1ccc(CSc2nc(N)cc(N)n2)cc1	-4	0	97	103	nt	nt	nt
Cc1ccc(-n2nc3c(c2NC(=O)c2ccc4c(c2)OCO4)CS(=O)(=O)C3)cc1C	-4	3	101	102	nt	nt	nt
COc1ccc(CCC(=O)Nc2ccc(C)c([N+](=O)[O-])c2)cc1	-3	1	161*	106	102	4	100
Cc1ccc(-n2c(C)c(C)c3c(N)ncnc32)cc1	0	-1	101	97	nt	nt	nt
O=C(NCCCn1ccnc1)/C(=C\c1cccs1)NC(=O)c1cccs1	-9	0	130*	116	100	-5	101
Cn1nc(C(=O)NC2CCC(O)CC2)c2ccccc2c1=O (configuration not stated)	-9	nt	nt	nt	nt	nt	nt
Cc1[nH]c2ccc(C(=O)OC(C)C(=O)N(C)c3ccccc3)cc2c1C (configuration not stated)	-5	nt	nt	nt	nt	nt	nt
COc1ccc(Nc2c3c(nc4c(-c5ccccc5)c(C)nn24)CCC3)cc1	4	0	128*	116	98	0	106
Cn1c(SCC(=O)NC2CC2)nnc1C(F)(F)F	-22	-2	96	94	nt	nt	nt
COc1ccccc1C1CCN(Cc2ccc3ccccc3c2)CC1	-4	36*	106	138*	135	12	100
CCCCC(CC)Cn1c(O)c(/C=C2\C=NN=C2c2ccccc2)sc1=S (configuration not stated)	-3	0	136*	103	108	-1	102
CN(C)CCOc1cc(Cl)cc(Cl)c1	3	-10	96	103	nt	nt	nt
CS(=O)(=O)N1N=C(c2ccco2)CC1c1ccccc1Cl (configuration not stated)	26	5	106	100	nt	nt	nt
COc1cccc2sc3ccc(C#CC4(N)CCCCC4)cc3c(=O)c12	0	14	103	136*	145	22	108
CCOC(=O)N1CCC(N2C(=O)c3ccccc3C2Nc2cc(C)cc(C)c2)CC1 (configuration not stated)	10	31	128*	115	92	-10	96
Cc1ccc(S(=O)(=O)N=Nc2c(O)[nH]c3ccccc23)cc1	0	6	126*	121	104	4	105
O=C(CSc1nnc(COc2ccccc2Cl)o1)NC(=O)NCc1ccco1	16	2	102	100	nt	nt	nt
COc1cc2nc(/C=C/c3ccc(N(C)C)cc3)sc2cc1SC	9	32	89	33*[inhibitor]	86	-13	93
CC(=O)Nc1sc(/C(C#N)=C/c2ccc(Cl)c(Cl)c2)nc1-c1ccc(C)cc1	10	104*	118	25*	87	-13	99
CCN(CC)CCN(C(=O)c1ccc2ccccc2c1)c1nc2cc3c(cc2s1)OCO3	41	21	105	135*	116	5	100
COc1ccc(-n2c(=O)c3ccccc3n(CC(=O)NC3CCCCC3)c2=O)cc1	16	4	124*	121	104	2	102
O=C(CSc1ccc(-c2ccccc2)nn1)N1CCN(c2ccccc2)CC1	4	9	99	99	nt	nt	nt
SMILES	Arrestin-AP2 inh	MEKK2mut PB1 HTS	MEKK3 PB1 HTS	MEKK2wt PB1 HTS	MEKK2wt confirm	MEKK2mut confirm	MEKK3 confirm
CN(CC(=O)Nc1ccccc1Br)C(=O)CNC(=O)Cc1cccc2ccccc12	2	5	98	99	nt	nt	nt
Cc1cc(C)nc(NC(=O)/C=C/c2ccccc2Cl)n1	-4	2	101	98	nt	nt	nt
CCCC(=O)NCn1nnc(-c2ccc(Cl)cc2)n1	-13	+	221*	94	102	1	103
CC(C)(C)OC(=O)N1CCCC(C(=O)Nc2ccc(C(=O)NCCc3ccccc3)cc2)C1 (configuration not stated)	-5	nt	nt	nt	nt	nt	nt
CC(=O)Cc1nsc(NC(=O)c2ccc(-c3ccc(Cl)cc3Cl)o2)n1	-17	3	105	102	nt	nt	nt
Cc1ccc(-n2nc3c(c2NC(=O)c2ccco2)CS(=O)(=O)C3)cc1C	-7	6	102	101	nt	nt	nt
COc1cccc(N2CCN(c3ncnc4c3[nH]c3ccccc34)CC2C)c1 (configuration not stated)	nt	5	101	117	nt	nt	nt
Cc1cc2[nH]c3c(c[n+](C)c4ccccc34)c2cc1C	-16	-2	61	144*	201	73*	113
CC1SC(C)C(=O)N(CC(=O)Nc2ccc3c(c2)OCO3)C1=O (configuration not stated)	-8	-2	102	101	nt	nt	nt
CCN(CC)C(=O)CC(c1ccc(F)cc1)c1ccc(OC(C)C)cc1 (configuration not stated)	nt	9	100	101	nt	nt	nt
O=S(=O)(N/N=C\c1ccc2c(c1)OCO2)c1ccc(Cl)cc1	1	7	102	105	nt	nt	nt
CCc1ccc(C(=O)NNc2ccc(S(N)(=O)=O)cc2)cc1	3	36	104	186*	101	-3	101
CCCCNc1c([N+](=O)[O-])cc(C(=O)O)cc1[N+](=O)[O-]	8	0	138*	107	103	1	102
COc1ccc2nc(C)cc(N/N=C/c3cccc(OC)c3O)c2c1	7	72*	116	260*	236*	79*	106
Cc1ccccc1Cc1c(C)nc2nc(SCC(=O)NCc3ccco3)nn2c1C	-8	4	116	118	nt	nt	nt
CCS(=O)(=O)c1ccc(N=Nc2ccc(O)c3ncccc23)c(OC)c1	-10	0	131*	108	99	1	99
Cn1ccnc1C(=O)C1CCCN(Cc2cn[nH]c2-c2ccc(-c3ccccc3)cc2)C1 (configuration not stated)	-14	30	116	148*	109	2	99
